# Experimental data reported in publication PMC8585696 (Immunity, 2021).
# B1: Dkk-1: recombinant mouse Dkk-1 (5897-DK-010, R&D systems), Wnt pathway antagonist (protein, UniProt O54908 32-272, looked up)
# Dickkopf-related protein 1: TLNSVLINSNAIKNLPPPLGGAGGQPGSAVSVAPGVLYEGGNKYQTLDNYQPYPCAEDEECGSDEYCSSPSRGAAGVGGVQICLACRKRRKRCMRHAMCCPGNYCKNGICMPSDHSHFPRGEIEESIIENLGNDHNAAAGDGYPRRTTLTSKIYHTKGQEGSVCLRSSDCAAGLCCARHFWSKICKPVLKEGQVCTKHKRKGSHGLEIFQRCYCGEGLACRIQKDHHQASNSSRLHTCQRH
# Key:
# C57BL/6 mice [1] = assay: BALF inflammatory cell counts; assay type: in vivo, mouse; settings: C. albicans intranasal, inhibitor 10 or 20 μg/kg i.p., Figure 2I
# C. albicans = assay: lung fungal burden; assay type: in vivo
# How it was run: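 Whole-lung C. albicans CFU was counted in C57BL/6 mice 24 h after the last of 8 intranasal challenges (1 × 10^5 viable cells in saline, every other day). Dkk-1 inhibitor or recombinant mouse Dkk-1 (5 μg/kg) was given i.p. together with each challenge.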
# Dkk-1 = settings: ref Chae et al., 2016; cited from earlier work
# C57BL/6 mice [2] = assay: cytokines from lung by ELISA; assay type: in vivo, mouse
# How it was run: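 C57BL/6 mice received 1 × 10^5 viable C. albicans intranasally every other day for 8 challenges. Fungal cells were thawed (>95% viable), washed and suspended in normal saline. Dkk-1 inhibitor (10 or 20 μg/kg) or recombinant mouse Dkk-1 (5 μg/kg) was given i.p. at each challenge. Lungs were taken 24 h after the last challenge, and cytokines in lung homogenate supernatants were measured by ELISA (TMB, 450 nm).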
# GP1bα [3] = assay: GP1bα pulldown from human platelet lysates; assay type: binding; settings: 60 μg biotinylated bait, 1 h, 4°C, western blot; Figure 4E
# GP1bα [4] = settings: through the A1 domain; ref Azuma et al., 1991; cited from earlier work
# [5] = tested on: human platelets (platelet-rich plasma); assay: platelet aggregation assay; assay type: cell-based; settings: collagen 2.5 μg/mL or increasing candidalysin, 5 min, Figure S4G
# [6] = tested on: GATA3^+ Th2 and RORγt^+ Th17 cells; assay: lung T cell quantitation by flow cytometry; assay type: in vivo, mouse; settings: ece1Δ/Δ C. albicans intranasal; Dkk-1 5 μg/kg i.p.; Figures 3F, 3G
# How it was run: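 Mice were challenged with C. albicans (1 × 10^5 viable cells) intranasally every other day ×8, with recombinant mouse Dkk-1 (5 μg/kg i.p.) at each challenge, and analyzed 24 h after the final challenge. Erythrocytes in total lung cells were lysed with ACK. Cells were stained for live/dead, CD45, CD3 and CD4, split into 3 groups, fixed and permeabilized, then stained for T-bet, GATA3 or RORγt. Results are given as percentages and absolute counts.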
# C57BL/6 mice [7] = assay: allergic airway disease overall; assay type: in vivo, mouse; settings: intraperitoneal route, no fungus; data not shown
# C57BL/6 mice [8] = assay: airway hyperresponsiveness; assay type: in vivo, mouse; settings: ece1Δ/Δ C. albicans intranasal; Dkk-1 5 μg/kg i.p.; Figure 3B
molecule,measurement,setting,value
NCC1CCN(c2nccc(-c3ccc4ccccc4c3)n2)CC1 [WAY 262611],BALF eosinophilia under Dkk-1 inhibitor,C57BL/6 mice [1],most notably reducing BALF eosinophilia
same,BALF inflammatory cell recruitment under Dkk-1 inhibitor,C57BL/6 mice [1]; dose-dependent,progressively reduced
same,lung fungal burden under Dkk-1 inhibitor,"C. albicans; C. albicans intranasal, inhibitor i.p., Figure 2N",markedly elevated lung fungal burdens
same,block of Dkk-1 in vivo,Dkk-1,previously shown to block this peptide in vivo
same,secretion of IL-17 from whole lung under Dkk-1 inhibitor,"C57BL/6 mice [2]; C. albicans intranasal, inhibitor 10 or 20 μg/kg i.p., Figure 2J",inhibited secretion of IL-17
same,"secretion of IL-1β, IL-6 and TNF under Dkk-1 inhibitor","C57BL/6 mice [2]; C. albicans intranasal, inhibitor 10 or 20 μg/kg i.p., Figure 2K",not significantly affected
IFKIIISKIQIVMGLNGIPIKVAGSQNIGMI [scrambled control (SC) peptide],association with GP1bα from human platelet lysates,GP1bα [3],but not its scrambled control peptide
"VWF A1A2A3 tridomain: recombinant human VWF A1, A2, A3 domains (Q1238-G1874) expressed in HEK293",binding of VWF fragment to GP1bα,GP1bα [4],binds GP1bα through the A1 domain
collagen,platelet aggregation in vitro,[5],in marked contrast to the activating GPIIb/IIIa ligand collagen
B1,recruitment to lung of GATA3^+ Th2 and RORγt^+ Th17 cells with exogenous Dkk-1,[6],markedly increase recruitment to lung
same,fungal lung burden with exogenous Dkk-1,"C. albicans; ece1Δ/Δ C. albicans intranasal, Dkk-1 5 μg/kg i.p., Figure 3H",significantly reduced
same,"indices of allergic airway disease, Dkk-1 alone",C57BL/6 mice [7],no effect on any index of allergic airway disease
same,airway hyperresponsiveness with exogenous Dkk-1,C57BL/6 mice [8],significantly enhanced airway hyperresponsiveness
same,"secretion of lung Th2 cytokines, especially IL-4, and IL-17 with exogenous Dkk-1","C57BL/6 mice [2]; ece1Δ/Δ C. albicans intranasal, Dkk-1 5 μg/kg i.p., Figure 3D",markedly enhanced
same,secretion of innate pro-inflammatory cytokines with exogenous Dkk-1,"C57BL/6 mice [2]; ece1Δ/Δ C. albicans intranasal, Dkk-1 5 μg/kg i.p., Figure 3E",did not influence the secretion of innate pro-inflammatory cytokines
